Source: ChEMBL document CHEMBL1933063, “Investigation of chalcones and benzochalcones as inhibitors of breast cancer resistance protein” (Bioorg Med Chem, 2012)
Active and inactive are the calls of the source. The rule behind the calls is not given here.

How the values were obtained:
[1] = biological target: T1, Broad substrate specificity ATP-binding cassette transporter ABCG2 (Homo sapiens, UniProt Q9UNQ0); assay: Inhibition of human BCRP expressed in MDCK2 cells assessed as Hoechst 33342 accumulation preincubated for 30 mins by fluorimetry; type: cell-based, MDCK-II; conditions: read-out: IC50
T1 sequence (Q9UNQ0 whole entry): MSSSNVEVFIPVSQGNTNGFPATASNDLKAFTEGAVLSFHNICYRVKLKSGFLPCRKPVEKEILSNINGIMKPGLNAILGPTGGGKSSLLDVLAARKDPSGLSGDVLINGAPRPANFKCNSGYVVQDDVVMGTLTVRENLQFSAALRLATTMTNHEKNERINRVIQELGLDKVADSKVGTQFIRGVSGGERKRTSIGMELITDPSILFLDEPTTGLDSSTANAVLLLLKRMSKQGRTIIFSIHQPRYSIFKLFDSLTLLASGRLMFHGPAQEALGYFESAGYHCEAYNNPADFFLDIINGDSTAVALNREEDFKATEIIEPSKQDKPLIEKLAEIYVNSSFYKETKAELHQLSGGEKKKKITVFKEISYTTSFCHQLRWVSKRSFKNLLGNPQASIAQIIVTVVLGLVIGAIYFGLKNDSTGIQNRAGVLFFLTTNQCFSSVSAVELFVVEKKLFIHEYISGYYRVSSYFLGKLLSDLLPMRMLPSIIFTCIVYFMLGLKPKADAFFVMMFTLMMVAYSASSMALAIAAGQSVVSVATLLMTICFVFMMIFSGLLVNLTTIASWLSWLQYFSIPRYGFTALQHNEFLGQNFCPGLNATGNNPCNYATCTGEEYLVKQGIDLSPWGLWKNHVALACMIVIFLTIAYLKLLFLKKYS
Outline: (§1)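 Cells washed three times in Krebs-HEPES buffer, about 20,000 per well, preincubated with test compound at varied concentrations for 30 min at 37 °C, 5% CO2. Hoechst 33342 then added (final 1 µM). Fluorescence (ex 355, em 460 nm) read every 60 s up to 120 min at 37 °C. KHB background subtracted, 100–109 min mean plotted, four-parameter logistic fit; ≥3 independent experiments.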

MCF7/MX [2] = assay: Potentiation of mitoxantrone anticancer activity against human MCF7/MX cells at 3 uM after 72 hrs by MTT assay; type: functional, cell-based
Outline: (§2)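 Cells seeded (1250/well MDCK, 10,000/well MCF-7) and left 6 h at 37 °C, 5% CO2. Mitoxantrone or SN-38 dose range added with or without three concentrations of modulator, then 72 h incubation. MTT added for 1 h, cells lysed in DMSO, absorbance read at 544 nm minus 710 nm. EC50 derived; parental cells as controls; three independent experiments.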

[3] = biological target: Multidrug resistance-associated protein 1 (Homo sapiens, UniProt P33527); assay: Inhibition of MRP1 overexpressed in human 2008 MRP1 cells assessed as calcein AM accumulation at 10 uM by fluorimetry; type: cell-based; conditions: human, 2008, 10 µM
Multidrug resistance-associated protein 1, sequence (P33527 whole entry): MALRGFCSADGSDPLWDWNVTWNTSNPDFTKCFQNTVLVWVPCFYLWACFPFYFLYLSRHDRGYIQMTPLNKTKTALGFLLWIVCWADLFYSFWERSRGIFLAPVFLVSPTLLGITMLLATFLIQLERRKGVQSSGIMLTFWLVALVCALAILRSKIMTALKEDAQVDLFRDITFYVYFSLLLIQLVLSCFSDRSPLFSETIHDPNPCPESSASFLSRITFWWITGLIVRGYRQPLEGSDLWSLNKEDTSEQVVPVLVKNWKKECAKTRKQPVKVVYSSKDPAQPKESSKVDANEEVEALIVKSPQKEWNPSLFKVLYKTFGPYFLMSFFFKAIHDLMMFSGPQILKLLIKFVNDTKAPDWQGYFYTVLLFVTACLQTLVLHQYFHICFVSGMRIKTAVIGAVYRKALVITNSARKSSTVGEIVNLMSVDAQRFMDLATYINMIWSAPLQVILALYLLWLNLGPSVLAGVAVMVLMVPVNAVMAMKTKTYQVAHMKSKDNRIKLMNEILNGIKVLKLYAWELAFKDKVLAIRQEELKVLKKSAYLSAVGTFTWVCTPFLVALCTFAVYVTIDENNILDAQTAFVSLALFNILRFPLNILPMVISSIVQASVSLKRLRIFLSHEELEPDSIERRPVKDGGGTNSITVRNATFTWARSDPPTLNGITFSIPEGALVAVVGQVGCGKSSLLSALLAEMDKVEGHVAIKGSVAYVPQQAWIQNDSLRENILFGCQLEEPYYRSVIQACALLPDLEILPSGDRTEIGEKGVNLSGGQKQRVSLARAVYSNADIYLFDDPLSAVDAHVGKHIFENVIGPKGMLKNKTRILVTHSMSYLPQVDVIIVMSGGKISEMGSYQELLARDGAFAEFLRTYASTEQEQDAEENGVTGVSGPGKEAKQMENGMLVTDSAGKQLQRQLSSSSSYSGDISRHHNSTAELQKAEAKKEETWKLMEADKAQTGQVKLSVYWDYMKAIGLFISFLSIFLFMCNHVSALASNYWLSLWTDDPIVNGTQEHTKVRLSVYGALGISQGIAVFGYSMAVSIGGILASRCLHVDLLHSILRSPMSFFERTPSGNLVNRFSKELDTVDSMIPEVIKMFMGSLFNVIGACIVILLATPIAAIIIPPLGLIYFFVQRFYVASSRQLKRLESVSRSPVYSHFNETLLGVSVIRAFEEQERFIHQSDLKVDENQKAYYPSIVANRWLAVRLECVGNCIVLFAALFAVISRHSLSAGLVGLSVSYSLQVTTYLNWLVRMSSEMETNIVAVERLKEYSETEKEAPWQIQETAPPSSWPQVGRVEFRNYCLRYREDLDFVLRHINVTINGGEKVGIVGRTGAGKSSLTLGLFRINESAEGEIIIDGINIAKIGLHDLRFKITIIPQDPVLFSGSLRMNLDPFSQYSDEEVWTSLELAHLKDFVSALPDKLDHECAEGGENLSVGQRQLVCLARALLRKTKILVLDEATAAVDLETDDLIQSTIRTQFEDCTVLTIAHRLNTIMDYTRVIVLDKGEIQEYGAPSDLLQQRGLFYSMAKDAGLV
Outline: (§3)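 Calcein AM accumulation in A2780adr (P-gp) or 2008 MRP1 cells. Cells washed in Krebs-HEPES buffer, about 30,000 per well, preincubated 30 min with compound at 10 µM final. Calcein AM then added. Fluorescence (ex 485, em 520 nm) read every 60 s up to 90 min at 37 °C. Expressed as percent of vehicle control; n = 3.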

[4] = biological target: ATP-dependent translocase ABCB1 (Homo sapiens, UniProt P08183); assay: Inhibition of MDR1 in human A2780adr cells assessed as calcein AM accumulation at 10 uM by fluorimetry; type: cell-based; conditions: a2780 adr; outline: as §3
ATP-dependent translocase ABCB1, sequence (P08183 whole entry): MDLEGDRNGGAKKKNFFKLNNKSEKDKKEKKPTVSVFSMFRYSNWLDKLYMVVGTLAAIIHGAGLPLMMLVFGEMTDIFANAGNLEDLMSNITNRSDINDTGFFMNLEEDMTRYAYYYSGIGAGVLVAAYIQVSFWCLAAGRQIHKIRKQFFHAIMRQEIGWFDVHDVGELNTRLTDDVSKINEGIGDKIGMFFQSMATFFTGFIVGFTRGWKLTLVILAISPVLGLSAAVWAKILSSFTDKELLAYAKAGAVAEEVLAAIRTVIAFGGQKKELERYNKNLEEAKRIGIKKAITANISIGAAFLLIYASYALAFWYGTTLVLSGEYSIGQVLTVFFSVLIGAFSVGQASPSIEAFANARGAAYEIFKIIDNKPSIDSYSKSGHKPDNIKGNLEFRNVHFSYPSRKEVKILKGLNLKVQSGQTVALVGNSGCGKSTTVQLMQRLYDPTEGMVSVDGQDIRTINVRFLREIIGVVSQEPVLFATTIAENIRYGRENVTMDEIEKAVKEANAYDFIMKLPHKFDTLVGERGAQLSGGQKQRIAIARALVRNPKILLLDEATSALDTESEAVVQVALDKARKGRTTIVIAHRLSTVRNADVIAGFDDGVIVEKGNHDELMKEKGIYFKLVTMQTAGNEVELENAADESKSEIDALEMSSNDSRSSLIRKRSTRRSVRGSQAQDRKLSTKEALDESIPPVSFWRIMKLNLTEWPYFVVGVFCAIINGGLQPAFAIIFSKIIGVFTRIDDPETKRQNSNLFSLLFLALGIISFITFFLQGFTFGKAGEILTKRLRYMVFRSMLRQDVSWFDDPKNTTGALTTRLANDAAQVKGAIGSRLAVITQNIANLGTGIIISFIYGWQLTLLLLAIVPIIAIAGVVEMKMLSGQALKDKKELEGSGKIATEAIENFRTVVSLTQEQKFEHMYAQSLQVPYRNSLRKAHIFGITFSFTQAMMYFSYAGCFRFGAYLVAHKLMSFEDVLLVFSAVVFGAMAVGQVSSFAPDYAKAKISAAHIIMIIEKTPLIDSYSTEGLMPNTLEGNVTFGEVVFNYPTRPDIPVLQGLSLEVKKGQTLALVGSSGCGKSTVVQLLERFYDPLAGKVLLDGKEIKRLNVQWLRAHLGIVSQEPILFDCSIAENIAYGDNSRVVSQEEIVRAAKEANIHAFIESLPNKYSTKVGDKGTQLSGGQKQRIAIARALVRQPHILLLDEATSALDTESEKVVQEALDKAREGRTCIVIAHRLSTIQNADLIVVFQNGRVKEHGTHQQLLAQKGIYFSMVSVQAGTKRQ

MCF7/MX [5] = assay: Potentiation of mitoxantrone anticancer activity against human MCF7/MX cells at 5 uM after 72 hrs by MTT assay; type: functional, cell-based; outline: as §2
MCF7/MX [6] = assay: Potentiation of mitoxantrone anticancer activity against human MCF7/MX cells at 1 uM after 72 hrs by MTT assay; type: functional, cell-based; outline: as §2
[7] = biological target: T1, Broad substrate specificity ATP-binding cassette transporter ABCG2; assay: Inhibition of BCRP in human MCF7/MX cells assessed as Hoechst 33342 accumulation preincubated for 30 mins by Fluorometry; type: cell-based; conditions: read-out: IC50; outline: as §1

IC50 [1]: 530 nM
inhibition (INH) [3]: Not Active
inhibition (INH) [4]: Active
IC50 [7]: 750 nM
Compound: COc1cc(O)c(C(=O)/C=C/c2ccc(OC)c(OC)c2)c(OC)c1
Activity (MCF7/MX [2]): Active
Activity (MCF7/MX [5]): Active
Activity (MCF7/MX [6]): Active
